Screens as filed in PubChem.
Cl transport mod: modulates chloride dependent transport by human KCC2 | AID 1456 | KCC2 cells, thallium flux FluoZin-2 fluorescence | 190,000 compounds, 2.2% hits | B-score of Tl+ flux slope (higher = more flux/activation; lower = inhibition) at 10 µM | Q9H2X9;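 active means thallium flux slope and its plate-corrected score both differing from the plate sample mean at a set confidence after two filtering rounds, in either direction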;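 further: slope of fluorescence scaled to starting intensity during 10 to 20 s after thallium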
KCNQ1 block: blocks the human KCNQ1 potassium channel | 310,000 compounds, 1.3% hits | AID 2642 | P51787 | B-score at 10 µM | CHO-K1 KCNQ1, FluxOR thallium flux fluorescence; stronger effect = higher value;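 active means compounds whose thallium flux B-score, printed positive for inhibition, exceeds three library SD while starting fluorescence stays within three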;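 further: channel opened by potassium depolarization with thallium stimulus after 20 min compound exposure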
Target sequence (P51787 whole entry, looked up): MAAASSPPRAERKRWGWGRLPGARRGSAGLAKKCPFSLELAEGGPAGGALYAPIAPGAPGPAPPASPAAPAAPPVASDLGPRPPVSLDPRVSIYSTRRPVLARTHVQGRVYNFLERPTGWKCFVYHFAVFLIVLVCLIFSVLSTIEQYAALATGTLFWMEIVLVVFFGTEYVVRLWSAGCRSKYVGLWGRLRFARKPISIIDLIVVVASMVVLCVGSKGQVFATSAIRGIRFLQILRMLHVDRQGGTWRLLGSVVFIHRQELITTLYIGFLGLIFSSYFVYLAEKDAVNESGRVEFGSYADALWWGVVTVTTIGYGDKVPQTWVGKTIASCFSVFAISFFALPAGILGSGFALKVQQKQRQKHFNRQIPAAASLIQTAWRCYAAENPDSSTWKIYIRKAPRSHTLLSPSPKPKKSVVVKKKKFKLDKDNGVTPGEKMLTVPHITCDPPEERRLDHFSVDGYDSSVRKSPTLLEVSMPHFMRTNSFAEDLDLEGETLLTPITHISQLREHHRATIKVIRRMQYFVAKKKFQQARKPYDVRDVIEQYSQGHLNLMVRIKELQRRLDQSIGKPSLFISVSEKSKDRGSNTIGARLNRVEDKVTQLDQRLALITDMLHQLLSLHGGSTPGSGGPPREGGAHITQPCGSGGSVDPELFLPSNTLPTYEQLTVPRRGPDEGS
KCNK9 block: human KCNK9 channel inhibition; B-score at 10 µM; Q9NPC2; HEK293 KCNK9, FluxOR thallium flux fluorescence; stronger effect = lower value; 310,000 compounds, 1.2% hits;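 active means ratio B-score over 3 SD below the library mean, with starting fluorescence within 5 SD of its mean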;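 further: negative B-score means less thallium flux so channel inhibition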
KCNK3 inh: human KCNK3 channel inhibition, primary screen; O14649; CHO-KCNK3 thallium flux, FluxOR fluorescence; stronger effect = lower value; B-score at 10 µM; 340,000 compounds, 0.84% hits; AID 602410;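 active means B-score under library mean minus 4 SD, starting fluorescence ratio at most library mean plus 5 SD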;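 further: more negative B-score means stronger inhibition of thallium flux through KCNK3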
hERG protect: shields human hERG channel from block by proarrhythmic agents. Q12809. activation (rescue from dofetilide block), less the hit threshold, % at 10 µM. 310,000 compounds, 0.51% hits. AID 1511. CHO-hERG, FluxOR thallium flux, dofetilide IC70 present;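 active means activation above the mean of controls blocked by dofetilide plus 5 SD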;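 further: thallium influx through hERG after potassium depolarization seen as dye fluorescence rise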
KCNQ1 pot: human KCNQ1 channel potentiation or activation. CHO-K1 KCNQ1, thallium flux FluxOR fluorescence; stronger effect = higher value. 310,000 compounds, 0.35% hits. B-score at 10 µM;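 active means fluorescence ratio B-score, a plate-corrected score, at least three library SD, with initial intensity B-score within 5 SD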
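assay system = CHO-K1 cells stably expressing KCNQ1 | medium = assay buffer, equal DMSO in all wells | timing = 37 °C overnight plating, 90-min dark dye load, 20-min compound pretreatment | measured by = kinetic FluxOR thallium fluorescence, 10-s 1-Hz baseline, 110-s post-stimulus read | measure = fluorescence change relative to baseline, converted to B score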
KCNK9 block conf: human KCNK9 inhibitor confirmation. shares compounds with KCNK9 block. 4,900 compounds, 43% hits. HEK293 KCNK9 cells, FluxOR thallium flux fluorescence. inhibition, % at 10 µM;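 active means thallium signal inhibited by more than 5 SD of the compound-free buffer control wells, on both duplicate plates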
Kir21 sel: tests whether KCNK9 modulators also affect mouse Kir2.1; shares compounds with KCNK9 block; Kir2.1 cells, FluxOR thallium flux fluorescence; inhibition, % at 10 µM; 4,900 compounds, 4% hits; AID 492993;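 active means thallium signal drop more than 5 SD beyond the mean of the no-compound control wells, seen in both duplicate plates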;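 further: signal is fluorescence rise after thallium addition divided by baseline fluorescence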
HEK293 Tl ctr: non-induced cell nonspecific activity of KCNK9 modulators | shares compounds with KCNK9 block | non-induced KCNK9-HEK293, FluxOR thallium flux | inhibition, % at 10 µM | 4,900 compounds, 40% hits;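 active means thallium signal drop beyond 5 SD of the untreated control mean, on both duplicate plates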
Hits are given with their value; - = inactive; . = no result given. This is a sample that favours compounds with a hit; in the whole collection about 4.1% have one here.

SMILES	Cl transport mod	KCNQ1 block	KCNK9 block	KCNK3 inh	hERG protect	KCNQ1 pot	KCNK9 block conf	Kir21 sel	HEK293 Tl ctr
CCOC(=O)C1=C(O)/C(=C/c2cc(OC)c(O)c(OC)c2)SC1=Nc1ccc(OC)cc1	-	-	-9.88	-	-	-	-	-	-
C=CCN(CC=C)C(=O)CCc1nnc(CCc2c[nH]c3ccccc23)o1	-	-	-	-	-	-	.	.	.
COc1ccccc1N1CCN(C2CCCN(Cc3c(F)cccc3F)C2)CC1 (stereo not drawn)	.	-	-	-	-	-	.	.	.
CCCCNC(=O)CSc1nc2ccccc2c(=O)n1CCNC(C)=O	-	-	-	-	-	-	.	.	.
COc1cc(N=c2ssnc2Cl)c(OC)cc1Cl	-	-	-	-	-	-	-	-	-
COc1ccc(-n2c(CCc3ccccc3)nnc2SCC(=O)NCc2ccccc2)cc1	-	-	-	-	-	-	-	-	-
COc1ccc(C(=O)c2coc3ccc(O)c(CN4CCCCC4)c23)cc1	-	-	-	-	-	-	-	-	-
COc1ccc(C(=O)Nc2ccccc2C(=O)N/N=C/c2cccc3ccccc23)cc1	-	-	-8.5	-	-	-	61%	-	37%
COc1ccc(S(=O)(=O)N2CC3CCCN3c3ccc(C(F)(F)F)cc32)cc1 (stereo not drawn)	.	-	-18	-	-	-	72%	-	44%
O=C(/C(=C/c1ccc(Cl)cc1)c1nc2ccccc2[nH]1)c1cccs1	-	6	-11	-	-	-	48%	-	41%
C/C(=C\c1ccccc1)C(=O)N1CCN(c2cccc(C(F)(F)F)c2)CC1	-	-	-	-	-	-	-	-	-
COCCOc1cc(NC(=O)c2sccc2Oc2ccc([N+](=O)[O-])cc2F)c(Cl)cc1Cl	.	9	-	-	-	-	-	-	-
CCC(=O)n1nc(NCc2ccccc2OC)nc1NCc1ccccc1OC	-	8	-	-	-	-	-	-	-
Cc1cc(=O)n2[nH]c(SCc3ccccc3)nc2n1	-	-	-	-	-	-	.	.	.
Cc1ccc(CNc2nc(C)cs2)cc1	.	-	-	-	-	-	.	.	.
CC(=O)c1cnn(-c2nc3c(C)cccc3s2)c1C	-	-	-	-	-	-	-	-	-
COCCn1c(SCC(=O)Nc2cc(C(C)(C)C)nn2-c2ccccc2)nc2ccccc2c1=O	-	-	-	-	-	-	.	.	.
Cc1cccc(CC(=O)OCn2nnc3ccccc3c2=O)c1	.	-	-	-	-	-	-	-	-
COc1cccc(CNC(=O)C23CN(Cc4ccccc4)CC2C(c2ccc([N+](=O)[O-])cc2)=NO3)c1 (stereo not drawn)	-	-	-	-	-	-	-	-	-
Cc1nc(NCC(c2ccccc2)N(C)C)c2c(C)c(C)sc2n1 (stereo not drawn)	.	-	-	-	-	-	-	-	-
CCCOc1ccc2c3c(c(=O)oc2c1OCCC)CCCC3	-	-	-12	-	-	-	74%	-	31%
COCCN(Cc1nc(C(c2ccccc2)c2ccccc2)no1)C(C)C	.	-	-8.7	-	-	-	-	-	-
N#CC1=C2SCN(c3ccccc3)CN2C(=O)CC1c1ccccc1Cl (stereo not drawn)	.	-	-	-	-	-	-	-	-
COc1cc(/C=N/NC(=O)C(=O)/C=C2\NC3(CCCC3)Cc3ccccc32)ccc1O	-	-	-11	-	-	-	44%	-	28%
COC(=O)CN1C(=O)COc2ccc(S(=O)(=O)N3CCOCC3)cc21	.	-	-	-	-	-	.	.	.
SMILES	Cl transport mod	KCNQ1 block	KCNK9 block	KCNK3 inh	hERG protect	KCNQ1 pot	KCNK9 block conf	Kir21 sel	HEK293 Tl ctr
COc1ccc(C(=O)COC(=O)C(CCSC)NS(=O)(=O)c2ccc(Cl)cc2)cc1 (stereo not drawn)	-	-	-	-	-	-	-	-	-
COc1ccc([N+](=O)[O-])cc1N(CC(O)CN1CCCC1)S(=O)(=O)c1ccc(C)cc1 (stereo not drawn)	-	-	-	-	-	-	.	.	.
COc1ccccc1-n1c(SCC(=O)Nc2cccc(S(N)(=O)=O)c2)nc2ccccc2c1=O	-	-	-8.4	-	-	-	34%	-	-
COc1ccc(F)cc1S(=O)(=O)NCC(c1ccco1)N1CCc2ccccc2C1 (stereo not drawn)	.	-	-	-	-	-	.	.	.
COc1ccc(-c2c([C@H]3[C@@H]4C=CCC[C@@]4(C)C(=O)N3Cc3ccccc3)ccc3ccccc23)cc1OC	-	-	-	-	-	-	-	-	-
CCOC(=O)C1(CCOc2ccccc2)CCN(Cc2ccc(F)c(OC)c2)CC1	.	-	-	-	-	-	-	-	-
COc1ccc(Cc2nnc(NC(=O)C(C)C)s2)cc1	-	-	-	-	-	-	.	.	.
Cc1ccccc1C(=NC(=O)c1ccccc1)c1ccccc1	.	-	-10	-	-	-	47%	-	46%
Cc1cc(C)c(C)c(OCCCOc2cccc3cccnc23)c1	-	-	-	-	-	-	.	.	.
CCCNC(=O)C12CCC(C)(c3nc4cc(C)c(C)cc4nc31)C2(C)C (stereo not drawn)	-	-	-	-	-	-	-	-	-
O=C(CN1C(=O)NC2(CCCCC2)C1=O)Nc1cccc2ncccc12	.	.	.	-	.	.	.	.	.
N#CCc1ccc(Oc2ncc(C(F)(F)F)cc2Cl)cc1	-	-	-	-	-	-	.	.	.
Cc1cc(Oc2cnn(C(C)(C)C)c(=O)c2Cl)cc(C(C)C)c1	.	-	-	-	-	-	-	-	-
C=CCc1ccc(O)c(-c2cc(CC=C)ccc2O)c1	-	-	-16.5	-	-	-	61.5%	-	-
Oc1ccc(/C=N/Nc2cc(N3CCCC3)nc(N3CCCC3)n2)cc1	-	-	-	-	-	-	.	.	.
N#C/C(=C\c1c(Cl)cccc1Cl)c1nc2ccccc2[nH]1	-	-	-8.8	-	-	-	46%	-	-
COc1ccc(-c2csc(NC(=O)c3ccccc3F)c2C(=O)O)cc1	.	-	-	-	-	-	.	.	.
Cc1cccc(C)c1NC(=S)N/N=C/c1c(Cl)cccc1Cl	-	-	-	-	-	-	.	.	.
Cc1ccc(Nc2ccc(C(=O)NCCc3ccccc3)cn2)cc1	-	-	-	-	-	-	.	.	.
